# Reference: PMC9335275 (Proceedings of the National Academy of Sciences of the …, 2022)
# Read-outs that look alike come from different tables or passages of the source.
# Legend:
# [1] = target: T1, NPR-B receptor on NIH3T3 cells (Mus musculus, UniProt Q6VVW5); assay: 3T3 cell NPR-B guanylate cyclase assay; format: cell-based
# T1 sequence (Q6VVW5 23-1047 limits assumed): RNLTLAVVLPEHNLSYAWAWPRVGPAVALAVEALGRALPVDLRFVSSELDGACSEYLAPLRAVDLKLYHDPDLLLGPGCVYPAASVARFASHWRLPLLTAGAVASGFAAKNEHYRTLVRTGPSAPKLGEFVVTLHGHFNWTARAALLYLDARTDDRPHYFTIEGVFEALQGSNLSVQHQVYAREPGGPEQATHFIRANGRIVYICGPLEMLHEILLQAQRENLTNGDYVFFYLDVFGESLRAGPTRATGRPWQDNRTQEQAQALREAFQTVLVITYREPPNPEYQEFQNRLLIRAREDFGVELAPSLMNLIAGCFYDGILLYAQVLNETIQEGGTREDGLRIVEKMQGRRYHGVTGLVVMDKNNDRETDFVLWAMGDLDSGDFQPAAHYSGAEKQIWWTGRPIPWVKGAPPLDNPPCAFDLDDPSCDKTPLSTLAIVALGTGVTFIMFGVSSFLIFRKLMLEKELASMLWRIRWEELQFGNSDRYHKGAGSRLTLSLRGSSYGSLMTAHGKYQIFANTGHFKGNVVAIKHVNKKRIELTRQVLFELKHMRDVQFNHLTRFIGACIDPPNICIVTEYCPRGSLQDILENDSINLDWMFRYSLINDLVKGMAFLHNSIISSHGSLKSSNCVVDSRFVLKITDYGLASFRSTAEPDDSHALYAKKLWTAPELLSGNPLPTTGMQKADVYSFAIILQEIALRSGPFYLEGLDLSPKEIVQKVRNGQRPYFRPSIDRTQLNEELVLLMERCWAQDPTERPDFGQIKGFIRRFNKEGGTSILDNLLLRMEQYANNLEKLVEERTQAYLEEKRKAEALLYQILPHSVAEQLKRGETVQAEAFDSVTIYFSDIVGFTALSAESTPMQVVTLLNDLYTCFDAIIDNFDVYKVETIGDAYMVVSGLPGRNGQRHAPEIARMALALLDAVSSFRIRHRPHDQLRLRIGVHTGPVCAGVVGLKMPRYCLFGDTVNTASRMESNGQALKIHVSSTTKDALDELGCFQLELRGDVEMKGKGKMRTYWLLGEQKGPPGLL
# [2] = In vitro degradation at pH 7.4, 37 °C, HPLC analysis; format: physicochemical
# [3] = test system: 3-wk-old FVB/nJ male mice; assay: Growth; format: in vivo, mouse; conditions: QD 70 nmol/kg SC, 5 wk, n = 6
# In short: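 Wild-type male FVB/nJ mice, 3 wk old, groups of 6, were given SC injections once daily of 70 nmol/kg peptide or vehicle for 5 wk. Total body length was nasoanal plus tail length, measured in anesthetized mice positioned with head extended, nose on a horizontal guideline and tail straight. Length change over the period was compared with the vehicle group.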
# [4] = Body weight of treated mice; format: in vivo, mouse; conditions: 3-wk-old FVB/nJ male mice, various regimens
# In short: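 Wild-type male FVB/nJ mice, 3 wk old, about 15 g. Groups received one of: vehicle, daily SC 70 nmol/kg peptide, or microsphere-conjugated peptide. Conjugate dosing was weekly, biweekly or a single dose, either as constant nmol per mouse or as µmol/kg by body weight. Body weights of treated and untreated animals were followed over the study.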
# [5] = target: T1, NPR-B receptor on NIH3T3 cells; conditions: read-out: EC50, reported; literature values; cited from earlier work
# [6] = literature value; cited from earlier work
# [7] = monkeys, 12 nmol/kg; cited from earlier work
# [8] = mice, QD 70-nmol/kg dose; cited from earlier work
# mice = conditions: 70 nmol/kg; cited from earlier work
# monkeys = conditions: 12 nmol/kg; cited from earlier work
# children with ACH = conditions: once daily 15 μg/kg SC; cited from earlier work
structure (smiles),measurement,setting,value
CC[C@H](C)[C@@H]1NC(=O)[C@H](CCCNC(=N)N)NC(=O)[C@H](CC(=O)O)NC(=O)[C@H](CC(C)C)NC(=O)[C@H](CCCCN)NC(=O)[C@H](CC(C)C)NC(=O)CNC(=O)[C@H](Cc2ccccc2)NC(=O)[C@@H](NC(=O)CNC(=O)[C@H](CCCCN)NC(=O)[C@H](CO)NC(=O)[C@H](CC(C)C)NC(=O)CNC(=O)[C@H](CCCCN)NC(=O)[C@H](CCCCN)NC(=O)[C@H](CC(N)=O)NC(=O)[C@H](C)NC(=O)CNC(=O)[C@H](CCCCN)NC(=O)[C@H](Cc2ccc(O)cc2)NC(=O)[C@H](CCCCN)NC(=O)[C@H](CCCNC(=N)N)NC(=O)[C@H](C)NC(=O)[C@H](CC(N)=O)NC(=O)[C@@H]2CCCN2C(=O)[C@H](Cc2c[nH]cn2)NC(=O)[C@H](CCC(=O)O)NC(=O)[C@H](CCC(N)=O)NC(=O)CNC(=O)[C@@H]2CCCN2)CSSC[C@@H](C(=O)O)NC(=O)CNC(=O)[C@H](CC(C)C)NC(=O)CNC(=O)[C@H](CO)NC(=O)[C@H](CCSC)NC(=O)[C@H](CO)NC(=O)CNC1=O [vosoritide],EC50,[1],11 nM
same,degradation t1/2,"[2]; 100 µM, 10 mM sodium phosphate, 0.13 M NaCl, pH 7.4, 37 °C, HPLC",~170 h
same,t1/2 for degradation,[2]; physiological pH and temperature,≤ 1 wk
same,growth (TBL) exceeding that of the vehicle control group at study end,[3],100%
same,body weights of treated versus untreated mice,[4],no difference
same,EC50,[5],4.9 nM
same,Cmax,[6],~5 nM
same,Cmax,[7],~10 nM
same,Cmax,[8],200 nM
same,blood pressure and heart rate,mice,acute decreases in blood pressure and increases in heart rate within acceptable limits
same,systemic BP or HR,monkeys,no changes in systemic BP or HR
same,annualized growth velocity,children with ACH,sustained increase in the annualized growth velocity
same,side effect profile,children with ACH,mild side effect profile
